# Compound activity from PubChem.
# This is a sample that favours compounds with a hit; in the whole collection about 2% have one here.
# Hck Nef HTS: inhibitors of Nef-activated human Hck kinase, primary screen, biochemical, Z-Lyte FRET, 384-well, Hck-YEEI | inhibition, % at 20 µM | AID 463187, 2010 | Recombinant Hck-YEEI plus Nef, Z-Lyte FRET kinase assay | 220,000 compounds, 0.68% hits;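 active means Hck-Nef kinase inhibition above about 50%, limit read from the data; inactive means inhibition below that limit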
# NCF1 inh: p47phox/p22phox peptide binding inhibitors, primary screen, biochemical, uHTS, NADPH oxidase regulatory subunit. Neutrophil cytosol factor 1 (Homo sapiens), P14598. 220,000 compounds, 0.53% hits. inhibition, % at 24.7 µM. fluorescence polarization, 2 h
# Diaphorase act: compounds boosting diaphorase resazurin reduction – biochemical, uHTS, resorufin fluorescence, counter-screen for diaphorase-coupled primary assays, primary screen; Diaphorase/resazurin coupled assay, 16 min; active compounds read high; 1 = vehicle wells, 0 = NADH-free wells; activation factor at 20 µM; 190,000 compounds, 0.005% hits; AID 1229, 2008;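 active means diaphorase activity raised at least twofold by the compound at 20 µM; inactive means activation factor below 2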
#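 Material: Clostridium kluyveri diaphorase, purified enzyme; Quantity: enzyme 0.07 U/mL final; Medium: HEPES pH 7.4 buffer with MgCl2 and Tween 20; Dosing: single compound dose of 20 µM, 1% DMSO final; Schedule: 16 min reaction at room temperature; Measured by: red resorufin fluorescence at 544/590 nm excitation/emission.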
# 14-3-3 Bad PPI: inhibitors of 14-3-3 zeta/Bad binding, primary screen, biochemical, TR-FRET, bovine 14-3-3 zeta; 14-3-3 protein zeta/delta (Bos taurus), P63103; TR-FRET 14-3-3zeta/Dy647-pBad peptide displacement, 1 h; inhibition, % at 21.7 µM; 220,000 compounds, 0.71% hits;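 active means inhibition above about 70%, limit read from the data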
# eIF4E-4G inh: eIF4E–eIF4G protein interaction inhibitors, primary screen, biochemical, uHTS, TR-FRET, eIF4GI fragment. Eukaryotic translation initiation factor 4E (Mus musculus) + Eukaryotic translation …. TR-FRET eIF4E-eIF4GI(517-606) binding, 2 h. inhibition, % at 21.7 µM. 220,000 compounds, 0.37% hits
# Hits are given with their value; – = inactive; · = no result given; ! = a repeat was not active.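 How the source made its calls, unless noted: active means inhibition above about 30% (limit read from the data); inactive means the rest.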
SMILES,Hck Nef HTS,NCF1 inh,Diaphorase act,14-3-3 Bad PPI,eIF4E-4G inh
Cc1ccc(Cn2cccc(-c3nc4ccccc4s3)c2=O)cc1,123,–,–,–,–
O=C(COC(=O)c1ccc2c(c1)S(=O)(=O)N=C1CCCCCN12)NCc1cccs1,–,–,·,–,–
NC(=O)c1cc(-c2ccccc2)nc(N2CCOCC2)n1,–,–,–,–,–
CC(C)(C)C1CCC(OCC(O)CN2CCN(c3ccccc3)CC2)CC1 (configuration not stated),–,–,–,75,–
COc1ccc(CN2CCN(C(=O)C3CCC(CNS(=O)(=O)c4ccc(C)cc4)CC3)CC2)c(OC)c1OC (configuration not stated),–,–,–,–,–
O=C(N/N=C/c1ccc(Cl)cc1Cl)C(=O)NC1CC1,–,–,–,–,–
Cc1ccc(NC(=O)CSc2ncc3ccccn23)cc1,–,–,–,–,–
CC(=O)/C(C#N)=C1\NC(=O)C(Cc2ccccc2Cl)S1 (configuration not stated),–,–,–,74,–
CCOC(=O)Cn1c(=O)oc2cc(S(=O)(=O)NCCC(C)C)ccc21,–,–,–,–,–
O=S1(=O)CC/C(=N/Nc2ccc(C(F)(F)F)cn2)c2cc(F)ccc21,–,–,–,–,87
C=CCC(CC(O)COCCC)C(=O)NNC(=S)Nc1ccccc1 (configuration not stated),–,–,·,–,–
CCOc1ccc(NC(=O)CC2C(=O)N(c3cccc(OC)c3)C(=O)N2CCOC)cc1 (configuration not stated),–,–,·,–,–
CSc1nnc(-c2cc3c(-c4ccccc4)nn(C)c3s2)n1C,–,–,–,89,–
COc1ccc(-c2ncncc2-c2ccc(Cl)cc2)c(O)c1,–,–,·,–,83
O=C(NC1CCCCC1)C1CCN(c2cnccn2)CC1,–,–,–,–,40
CCOc1ccc(S(=O)(=O)NN=C2CCN(C(C)=O)CC2)cc1,–,–,–,–,–
Cc1[nH]c2c(ccc3ccccc32)c1C1C(CCN)C1(C)C (configuration not stated),–,60,–,–,–
O=C(Nc1cccc(Cl)c1)c1ccc(F)c(S(=O)(=O)N2CCN(c3ccccn3)CC2)c1,–,–,–,–,–
CCN(CC(=O)Nc1cc(C)c(Cl)cc1OC)CC(=O)NC1CCS(=O)(=O)C1 (configuration not stated),–,–,–,–,–
COC(=O)c1c(C)nn(-c2ccc(F)c(Cl)c2)c1-c1cc(C)on1,–,–,·,–,–
OC(COCc1ccc2c(c1)OCO2)CN1CCN(Cc2ccccc2)CC1 (configuration not stated),–,–,–,79,–
O=[N+]([O-])c1ccccc1/C=C/C=N/n1c(-c2ccccc2F)n[nH]c1=S,–,–,·,–,–
COc1cccc(/C(C)=N/NC(=O)Cc2c(C)[nH][nH]c2=O)c1,–,–,–,–,–
Fc1ccccc1COc1ccc(Br)cc1CNCc1ccncc1,–,–,–,80,–
CCOc1c(C)cc(-c2ncccc2O)cc1C,–,–,–,75!,–
SMILES,Hck Nef HTS,NCF1 inh,Diaphorase act,14-3-3 Bad PPI,eIF4E-4G inh
COc1cccc(-c2cc(C(=O)Nc3cnn(Cc4ccc(F)cc4)c3)no2)c1,–,–,–,–,–
CC1CCN(CCCCOc2ccc([N+](=O)[O-])cc2)CC1,–,–,–,–,–
O=C(Nc1ccc(Br)cn1)c1cccc(-c2cc3ccccc3oc2=O)c1,–,37,–,–,–
CN(C)S(=O)(=O)N1CCN(S(=O)(=O)N2CCOCC2)CC1,56.8,–,–,–,–
COc1cccc(NC(=O)Nc2ccc(C(C)(C)C)cc2)c1,–,–,–,–,66
Cc1cccc(-n2c(O)cnc2Nc2nc(C)cc(C)n2)c1,–,39.7,–,–,–
CCCCCCc1cc2cc(C(N)=O)c(=N)oc2cc1O,72.4,–,–,–,–
